UPR CHOP act: activators of apoptotic arm of unfolded protein response (CHOP). CHO-CHOP luciferase reporter, UPR activation, luminescence; percent of tunicamycin response over DMSO baseline. activation, % at 10 µM. 0.34% of 330,000 active;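 active = at 10 µM dose, activation of 40% or more, normalized to positive control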;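 note: 100% = tunicamycin at 10 µg/mL and 0% = DMSO alone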
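Evaluation: % reporter activation, DMSO baseline versus tunicamycin full activation; System: CHO-CHOP luciferase reporter cell line; Input: 500 cells/well; Incubation: 6 h compound treatment, 37 °C; Measured by: Steady-Glo luciferase luminescence; Dosing: one dose, 10 µM in 0.5% DMSO; Buffer or medium: F12 medium, 10% FBS; Benchmarks: positive tunicamycin 10 µg/mL, negative DMSO alone.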
CHOP inh: inhibitors of CHOP induction in ER stress response | CHO-K1 CHOP-promoter luciferase, tunicamycin-induced, 15-18 h | inhibition, % at 10 µM | 3.8% of 220,000 active | AID 2732;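 active = compounds that reduced the stress-induced luciferase reporter signal by more than about 70% of percent inhibition, limit read from the data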;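 note: 0% = tunicamycin plus vehicle and 100% = wells without tunicamycin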
TbMetRS inhib: Trypanosoma brucei MetRS inhibition; inhibition, % at 11.9 µM; 0.4% of 360,000 active; purified T. brucei MetRS, ATP depletion, Kinase-Glo luminescence;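 active = inhibition above a per-plate cutoff of the control wells' mean inhibition plus 3 SD, cut at about 5.5% in these data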;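 note: 0% = DMSO wells median and 100% = median of wells with control inhibitor compound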
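Test system: purified T. brucei MetRS enzyme. Also added: ATP, methionine and E. coli bulk tRNA substrates. Compound: 11.9 µM single point. Schedule: 15 min enzyme-compound preincubation, 2 h reaction, 10 min detection, 25 °C. Signal: luciferase luminescence of residual ATP, Kinase-Glo. Evaluation: percent inhibition versus plate control medians. Controls: DMSO wells, low control.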
V-ATPase pH: alters yeast V-ATPase proton transport. S. cerevisiae, pHLuorin cytosolic pH fluorescence. response, % at 10 µM. 0.37% of 350,000 active. AID 504577; in the data active = response mostly above about 7.3%, no sharp cut-off; inactive = mostly below about 5.4%; note: actives read high
XBP1 UPR activ: activators of adaptive arm of unfolded protein response (XBP1); CHO-XBP1 luciferase reporter, IRE1-XBP1 UPR activation, luminescence; percent of tunicamycin response, DMSO as zero; AID 463104; activation, % at 20 µM; 0.33% of 330,000 active;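 active = versus positive control, 20 µM dose yields 30% or more activation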;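 note: 100% = tunicamycin at 10 µg/mL and 0% = DMSO only wells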
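assay system = CHO-XBP1 luciferase reporter cells | amount = 1000 cells/well | buffer or medium = F12 plus 10% FBS | compound dosing = single point, 20 µM final compound, 1% DMSO | incubation = 16-18 h cell attachment at 37 °C, then 6 h compound exposure | detection = Steady-Glo luminescence read | controls = tunicamycin 10 µg/mL and vehicle-only wells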
Tb MetRS conf: confirmation of Trypanosoma brucei MetRS inhibitors. shares compounds with TbMetRS inhib. T. brucei MetRS enzyme, luminescence (ATP depletion). inhibition, % at 11.9 µM. 93% of 1,400 active; in the data active = inhibition above about 7%
Jurkat tox: Jurkat T cell cytotoxicity for MetRS hits; shares compounds with TbMetRS inhib; Jurkat cells viability, ATP luminescence; inhibition, % at 8.3 µM; 12% of 1,400 active; AID 624413; in the data active = inhibition above about 15%;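 note: 0% = vehicle and 100% = reference inhibitor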
TbMetRS FP orth: orthogonal test for Trypanosoma brucei MetRS inhibitors; 44% of 1,400 active; shares compounds with TbMetRS inhib; inhibition, % at 11.9 µM; AID 651607; purified T. brucei MetRS, fluorescence polarization; in the data active = inhibition above about 17%;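 note: 0% = vehicle wells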
Active calls of the source: *; x = no result shown. This is one part of a sample in which hits are shown more often than they occur.

SMILES	UPR CHOP act	CHOP inh	TbMetRS inhib	V-ATPase pH	XBP1 UPR activ	Tb MetRS conf	Jurkat tox	TbMetRS FP orth
O=CN1CCN(C(=O)c2ccc(-c3nc4ccccc4s3)s2)CC1	1.1	16.4	-0.7	-0.7	0.7	x	x	x
Cc1nn(CCC(=O)O)c2nc(-c3cccnc3)cc(C(F)(F)F)c12	0.1	18.1	-0.6	x	-2.6	x	x	x
Cc1c(C=O)c2ccccn2c1C(=O)c1ccc(F)cc1	-1.4	x	-0.5	6.1	-2.3	x	x	x
Nc1nc2ccccc2n1CCOc1ccccc1Cl	-0.4	69.0	67.0*	-0.6	-6.9	79.9*	7.8	44.5*
CN1CC(=O)N2C(c3ccc(Cl)cc3)c3[nH]c4ccccc4c3C[C@H]2C1=O (stereo partly drawn)	-2.0	x	7.2*	1.1	2.1	17.9*	42.6*	0.0
Cc1cccn2c(=O)c3cc(C(=O)NCCN4CCOCC4)c(=N)n(CCCN4CCOCC4)c3nc12	-0.6	x	-0.8	-2.1	-3.3	x	x	x
O=C1C2C3C=CC(C2C(=O)N1c1cccc(O)c1)C1C2C(=O)N(c4cccc(O)c4)C(=O)C2C31 (stereo not drawn)	0.3	19.2	-0.4	-1.2	-1.8	x	x	x
CC(C)(C)S(=O)(=O)N1C[C@@H]2CC/C=C\C/C=C\2[C@H]1CCO	x	x	-0.1	-2.6	x	x	x	x
O=C(NC1CCCCC1)N1CCC(c2nc3ccc(Cl)cc3[nH]2)CC1	-1.8	78.8*	7.8*	0.6	1.8	11.9*	12.4	6.5
O=C(Nc1nncs1)c1cc2c(s1)CCC2	4.2	6.2	-0.7	-1.2	-1.0	x	x	x
COc1ccc(NC(=S)N2CCC(c3nc4ccc(Cl)cc4[nH]3)CC2)c(OC)c1	-2.5	17.4	14.7*	-3.0	-2.1	36.3*	0.9	23.6*
COc1ccc(NC(=O)CC2C(=O)N(C)C(=S)N2CCc2ccccc2)cc1 (stereo not drawn)	4.6	-1.5	49.9*	-2.1	0.5	48.8*	5.2	25.2*
Cc1[nH]c2ccccc2c1C(=O)C(=O)N1CCN(c2ccccc2F)CC1	-0.2	x	7.2*	5.4	2.5	19.9*	-5.3	5.7
O=C(Nc1ccccc1)Nc1nnc([C@@H]2C[C@H](O)[C@@H](CO)O2)s1	x	x	2.2	x	x	x	x	x
Cc1ccc(C(=O)NNC(=O)c2ccc(-n3cncn3)c([N+](=O)[O-])c2)cc1	-0.8	x	10.6*	-0.7	-1.3	41.3*	-6.3	19.9*
Cc1noc(C)c1COC(=O)CCCOc1ccc(Cl)cc1Cl	0.4	56.6	7.0*	0.7	-1.8	18.6*	-2.0	14.7
CN(C)S(=O)(=O)c1cccc(NC(=O)c2ccc(-n3cncn3)c([N+](=O)[O-])c2)c1	2.5	x	43.2*	3.1	-3.1	78.3*	4.9	49.8*
O=C(Nc1nc2c(s1)CCCC2)C1CCCN1C(=O)c1cccs1 (stereo not drawn)	-1.4	17.3	5.9*	0.4	0.9	2.7	-6.6	5.5
O=C1CC(SCc2nc3ccccc3[nH]2)C(=O)N1c1ccc(F)c(Cl)c1 (stereo not drawn)	-0.6	26.1	28.8*	5.4	-2.0	21.4*	6.5	6.4
O=C(Nc1ccc(Cl)cc1)c1ccc(-n2cncn2)c([N+](=O)[O-])c1	-2.0	-6.1	42.3*	0.5	-0.8	62.1*	8.7	33.0*
Nc1[nH]c(C(=O)c2ccccc2)c(-c2ccccc2Br)c1C(=O)NCCc1ccc(Cl)cc1Cl	x	x	-1.5	x	x	x	x	x
COc1ccc(OC)c(NC(=O)C(C)OC(=O)c2cc3ccccc3[nH]2)c1 (stereo not drawn)	x	x	-0.6	0.3	x	x	x	x
Cc1ccc(Cn2nnnc2CN2CCC(c3nc4ccc(Cl)cc4[nH]3)CC2)cc1	0.4	-6.6	21.2*	12.7	-1.7	35.5*	42.8*	12.4
O=C(CC1C(=O)N(c2ccc(Cl)cc2)C(=S)N1CCc1ccncc1)Nc1ccc(F)cc1 (stereo not drawn)	0.0	40.1	21.5*	-5.1	-1.1	23.4*	1.7	23.5*
Cn1c2ccccc2c2nnc(NN)nc21	-0.4	-7.4	-0.8	-0.8	-1.6	x	x	x
SMILES	UPR CHOP act	CHOP inh	TbMetRS inhib	V-ATPase pH	XBP1 UPR activ	Tb MetRS conf	Jurkat tox	TbMetRS FP orth
Nc1ncnc2nc(SCCOc3ccc(Cl)cc3)[nH]c12	0.6	30.2	5.7*	2.6	0.5	14.2*	-12.4	1.9
Cc1ccc(S(=O)(=O)Nc2ccc3c(c2)C(=O)c2ccccc2-3)cc1	x	x	0.4	x	x	x	x	x
Cn1c(=S)[nH]c2sc3c(c2c1=O)CCC(C(C)(C)C)C3 (stereo not drawn)	15.3	x	-0.1	-4.6	8.0	x	x	x
COCCNC(=O)C(c1ccc(C)o1)N(Cc1ccc(OC)cc1)C(=O)Cn1nnc2ccccc21 (stereo not drawn)	-0.7	5.0	-0.1	-2.7	-0.7	x	x	x
COc1ccc(-c2coc3c(C(=O)Nc4cccc(C(C)=O)c4)cccc23)c(C)c1	x	x	7.6*	x	x	1.5	7.9	21.5*
C=Cc1ccc(Cn2c(C)c(C(=O)NCCC#N)sc2=O)cc1	x	x	-0.5	x	x	x	x	x
CC1(C)COC(Cc2ccccc2)=N1	x	x	0.0	1.2	x	x	x	x
CCc1ccc(/C(C)=N/NC(=O)CNC(=O)/C=C/c2ccccc2OC)cc1	-1.2	x	-1.1	0.3	-3.2	x	x	x
CCOC(=O)c1nnc(-c2ccc(C)cc2)nc1N1CCSCC1	1.2	41.4	-1.0	4.2	-0.4	x	x	x
O=c1c(Cc2ccc(Cl)cc2Cl)c(O)ccn1CCCN1CCOCC1	0.1	-1.1	32.5*	-1.4	1.2	51.4*	-2.6	20.1*
Cn1ccnc1SCC(=O)Nc1cccc(S(=O)(=O)N2CCCCC2)c1	-4.2	18.2	-0.2	3.7	-2.2	x	x	x
COc1ccc2nc(SCC(=O)NCc3ccc(F)cc3)[nH]c2c1	1.2	x	2.0	-3.6	-3.0	x	x	x
COc1ccc2[nH]c3c(NCCC4=CCCCC4)ncnc3c2c1	x	71.9*	17.8*	6.1	x	39.9*	51.5*	30.8*
COc1cc2nc(Nc3cccc(F)c3)nc(N)c2cc1OC	6.5	x	9.1*	-1.6	6.2	29.4*	11.6	25.0*
Cc1ccc2nc(N/C(=N/S(=O)(=O)c3cccs3)c3ccccc3Cl)sc2c1	0.4	-18.6	6.8*	-2.1	1.9	13.4*	4.1	7.8
C[C@H](O)[C@@H]1C(=O)N2CCc3c([nH]c4ccccc34)[C@@H]2C[C@@H]1N(C)C(=O)c1cc(Cl)cc(Cl)c1	x	x	12.6*	x	x	46.0*	0.4	19.8*

Bioassay records (PubChem)
